TCR CD3 inh = human TCR-CD3 binding inhibition | hit rate 0.37% among 360,000 | AID 651800 | inhibition, % at 9.4 µM | TAMRA-labeled TCR probe fluorescence, biochemical; in the data active = inhibition above about 19%;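 note: recombinant mutant TCR 2C K166C tagged with TAMRA read by polarization; 0% = receptor in buffer alone and 100% = receptor with positive control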
ATG4B inhibitor = inhibitors of human ATG4B cysteine protease; Q9Y4P1; ATG4B cleavage of LC3-PLA2, NBD-HPC fluorescence, 1 h; inhibition, % at 8.33 µM; hit rate 0.51% among 340,000; AID 504462; in the data active = inhibition above about 40%
mABHD4 FP = ABHD4 (mouse) inhibition, primary FP screen. purified mABHD4, FP-Rh probe fluorescence polarization. inhibition, % at 8.92 µM. hit rate 0.54% among 370,000. AID 720543;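 active = inhibition exceeding the mean over every tested compound plus 3 SD, cut at about 30% in these data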;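 note: 0% = plate median of compound wells and 100% = S159A mutant with DMSO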
Target sequence (Q8VD66 whole entry, looked up): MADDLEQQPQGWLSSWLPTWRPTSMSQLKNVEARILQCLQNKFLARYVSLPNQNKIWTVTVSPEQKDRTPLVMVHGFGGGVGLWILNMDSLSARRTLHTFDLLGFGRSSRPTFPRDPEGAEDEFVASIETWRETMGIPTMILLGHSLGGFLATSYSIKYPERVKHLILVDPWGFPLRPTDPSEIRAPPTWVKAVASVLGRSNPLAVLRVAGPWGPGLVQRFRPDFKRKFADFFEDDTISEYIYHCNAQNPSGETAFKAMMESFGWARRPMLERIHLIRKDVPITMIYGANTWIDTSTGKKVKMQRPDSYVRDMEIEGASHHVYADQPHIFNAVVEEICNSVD
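Test system: mouse ABHD4 enzyme, wild type. Reagent: FP-Rh fluorescent activity-based probe, added after compound pre-incubation. Timing: pre-incubation 45 min, probe exposure 60 min, at 25 °C. Technique: FP readout, ex 525 nm / em 598 nm. Benchmarks: high control S159A mutant with DMSO, low control median of compound wells.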
HTRA1 inh = blocks human HTRA1 serine peptidase; Q92743; recombinant HTRA1, FP-rhodamine activity-based probe, fluorescence polarization; inhibition, % at 5.96 µM; hit rate 0.5% among 340,000; in the data active = inhibition above about 36%;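 note: 0% = enzyme with DMSO and 100% = wells lacking enzyme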
SIAE primary = inhibitors of human sialic acid acetylesterase SIAE; SIAE FP-Rh probe binding, fluorescence polarization; inhibition, % at 9.66 µM; hit rate 0.69% among 370,000; AID 1053197;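 active = inhibition above a cutoff: mean of compounds within the control limits plus 3 SD of those, cut at about 17% in these data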;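 note: 0% = plate median of compound wells and 100% = probe without SIAE protein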
PRMT1 FP inh = blocks human protein arginine methyltransferase 1 | hit rate 1.3% among 370,000 | AID 652257 | inhibition, % at 2.79 µM | recombinant PRMT1, activity-based probe fluorescence polarization | Q99873;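 active = inhibition above about 21% made by adding two undisclosed values, limit read from the data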
PRMT1 confirm = confirmation of human PRMT1 inhibitors; inhibition, % at 2.79 µM; AID 687036; shares compounds with PRMT1 FP inh; recombinant His-PRMT1, activity-based probe fluorescence polarization; hit rate 42% among 3,300;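 active = mean inhibition across replicates above the hit cutoff derived for the earlier primary screen, cut at about 22% in these data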
* marks the source's active call; other numbers are inactive results; . = no result shown. Most compounds without a hit are left out; they make up all but 2.9% or so of the library.

SMILES | TCR CD3 inh | ATG4B inhibitor | mABHD4 FP | HTRA1 inh | SIAE primary | PRMT1 FP inh | PRMT1 confirm
Cc1ccc(NC(=O)C2C3C=CC(O3)C2C(=O)O)c(C)c1 (configuration not stated) | -2 | -4 | 3 | 10 | -5 | 37* | 5
COCc1cc(C)c(C#N)c(=S)[nH]1 | . | 10 | . | -1 | . | . | .
CCN=C(NCC)SC1CC(=O)N(CCc2ccccc2)C1=O (configuration not stated) | 6 | 1 | -4 | . | -13 | 35* | -1
O=C1N[C@@H](c2ccccc2)COC(=O)[C@@H](Cc2ccc(F)cc2)C/C=C\C[C@H]1CC(=O)N(CCO)Cc1ccccc1 | 3 | -9 | -1 | -12 | 0 | 0 | .
COc1cc(C)c(NC(=O)C(=S)NCCc2ccccc2)cc1C | 6 | 3 | 1 | -7 | -7 | 31* | 38*
N#C/C(=C\c1ccccc1)C(=O)NNS(=O)(=O)c1cccc([N+](=O)[O-])c1 | 3 | -1 | 7 | -3 | -5 | 43* | 4
CC(C)N1CCCCC(NC(=O)c2ccc(F)c(F)c2)C1=O (configuration not stated) | . | . | -4 | . | 7 | 0 | .
CCC1Oc2ccc(C)cc2N(CC(=O)N(Cc2ccc(C)o2)C2CCCC2)C1=O (configuration not stated) | -3 | 5 | -6 | -12 | 6 | 47* | 38*
COc1cc2cc(CN(Cc3ccc4c(c3)OCO4)C(=O)c3ccco3)c(=O)[nH]c2cc1OC | -5 | -2 | -1 | 3 | 1 | 45* | 4
Cc1cc(C(=O)O)c(C)o1 | . | . | 1 | . | -3 | -1 | .
O=C(c1ccc(-c2ccc(Cl)cc2)o1)N1CCN(c2ccc([N+](=O)[O-])cc2Cl)CC1 | -7 | -18 | 0 | -16 | 6 | -2 | .
O=C(Nc1ncc2c(n1)CC(c1ccco1)CC2=O)c1ccco1 (configuration not stated) | -7 | -3 | 12 | 11 | 5 | 36* | 4
O=C(NC1CCCCC1)c1nn2c(C(F)(F)F)cc(-c3ccco3)nc2c1Br | 1 | 2 | 3 | 24 | 4 | 0 | .
Cc1ccccc1CN1CCCCC(NC(=O)Nc2ccccc2-c2ccccc2)C1=O (configuration not stated) | . | . | -7 | . | -4 | 6 | .
CC(=O)c1ccc2c(c1)C1C=CCC1C(c1cc3c(cc1Br)OCO3)N2 (configuration not stated) | -3 | -2 | -5 | -28 | -3 | -1 | .
Nc1ccc2ncccc2c1 | -9 | 12 | 6 | 0 | -3 | 2 | .
Cc1ccc(Cl)cc1NC(=O)CSC(N)=O | -4 | 5 | 2 | -3 | 0 | 41* | 99*
CC(C)C[C@H]1COc2cccc(F)c2S(=O)(=O)N1Cc1cn(Cc2ccc(Cl)cc2)nn1 | . | . | -18 | . | -3 | -1 | .
COc1ccccc1NC(=O)C1=C(C)Nc2nc(-c3cccnc3)nn2C1c1ccccn1 (configuration not stated) | -2 | -6 | -4 | 3 | -4 | -5 | .
COc1ccc(C(=O)OCC(=O)c2c[nH]c3ccccc23)cc1OC | -2 | 5 | 0 | -12 | 1 | 1 | .
Clc1ccc(-n2nnc(-c3nccs3)n2)cc1Cl | 1 | 1 | 8 | 1 | -9 | 38* | 24*
CC(=O)Oc1ccc(N2C(=O)C3C4C=CC(CO)(O4)C3C2=O)cc1 (configuration not stated) | -4 | -2 | 0 | 3 | 4 | 85* | 79*
O=C(O)CN1C(=O)/C(=C\C(Br)=C\c2ccccc2)SC1=S | 0 | 20 | 13 | -3 | 0 | 31* | 33*
Cc1ccc(/C=N/Nc2nc3ccccc3[nH]2)s1 | -1 | -6 | 25 | 17 | 16 | 1 | .
COC(=O)c1ccccc1SC(CC(=O)c1ccccc1)c1ccc(F)cc1 (configuration not stated) | 3 | -5 | -15 | -24 | -3 | 43* | 48*
SMILES | TCR CD3 inh | ATG4B inhibitor | mABHD4 FP | HTRA1 inh | SIAE primary | PRMT1 FP inh | PRMT1 confirm
Cc1ccc(-n2c(SCC(=O)Nc3ccc4c5c(cccc35)CC4)nc(O)c(C)c2=O)cc1 | -2 | 1 | 0 | 3 | -1 | 37* | 31*
CCN=C1SC(CC(=O)NCCc2ccc(OC)c(OC)c2)C(=O)N1CC (configuration not stated) | 2 | -13 | 7 | -6 | -2 | 32* | -1
CCOc1ccc(C(=O)NC2C(=O)N3C(C(=O)O)=C(COC(C)=O)CSC23)cc1OCC (configuration not stated) | 5 | 1 | 9 | 3 | -1 | 27* | 9
O=C(O)c1cc(N/N=C/c2ccc(-c3ccc(F)cc3)o2)ccc1Cl | -3 | 5 | 24 | 2 | 5 | 34* | 0
COc1ccc2nc3ccccc3[n+]([O-])c2c1 | 1 | -9 | 1 | 1 | 0 | 37* | 27*
O=C(O)C1Nc2c(C(F)(F)F)ccc(Cl)c2C2C=CCC12 (configuration not stated) | 0 | 17 | 36* | 20 | 4 | 33* | 28*
Cn1c(SSc2ccc(-c3cccnc3)n2C)ccc1-c1cccnc1 | 4 | -11 | 7 | -2 | 5 | 69* | 77*
O=C1CCc2cc(S(=O)(=O)Nc3ccc4c(c3)OCCO4)ccc2N1 | . | . | 2 | . | 12 | -6 | .
CC(COc1ccc(C#N)cc1)CN1CCC(C(O)(c2ccccc2)c2ccccc2)CC1 (configuration not stated) | . | . | 3 | . | 2 | 1 | .
COc1ccc(NC2CCCN(C(=O)c3ccc(OC)cc3OC)C2)cc1 (configuration not stated) | 4 | -2 | 4 | -5 | 4 | 1 | .
Fc1cccc(/C=C2\CCCC3=C2NC(=S)NC3c2cccc(F)c2)c1 (configuration not stated) | -9 | 3 | -2 | -46 | 0 | 64* | 18
COc1ccc(-c2cc(C(F)(F)F)c3c(N)c(C(=O)NCCSC)sc3n2)cc1 | -1 | -3 | 0 | -12 | -6 | 3 | .
O=C(CSC1CC(=O)N(c2ccc(C(=O)O)cc2)C1=O)Nc1ccc(Cl)cc1 (configuration not stated) | 5 | -1 | 5 | 9 | -5 | 39* | 34*
CC(C)(C)OC(=O)N[C@@H](Cc1ccccc1)c1nnc(S(=O)(=O)Cc2ccccc2)o1 | 6 | . | 22 | . | 8 | 54* | 21
CCc1ccc(NC(=O)COC(=O)/C=C/c2ccco2)cc1 | -4 | 7 | -9 | -6 | -4 | 28* | -1
S=C1NC2=C(CCCC2=C2SCCCS2)C(c2ccccc2)N1 (configuration not stated) | -6 | 15 | -15 | -45 | -23 | 35* | 4
COc1ccc(NC(=S)NCCc2ccccc2)c(C)c1 | 1 | -5 | -2 | 2 | 5 | -2 | .

From PubChem BioAssay
